Test system: HEK-293T
Test: Multiplex assay against HEK293T
Assay type: toxicity, cell-based
Conditions: human
Outline: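 Hoechst33342, BioTracker Green Microtubule Cytoskeleton Dye, MitoTracker Red and Annexin V Alexa Fluor 680 were added to live cells at seeding, and imaging on a CQ1 microscope at 37°C and 5% CO2 followed compound addition. Gating by CellPathfinder machine learning separated cells into Hoechst high-intensity objects or normal cells, then normal cells into healthy, pyknosed or fragmented nuclei, then pyknosed cells into mitotic or apoptotic. Per cents of healthy-nucleus cells are reported for the tubulin, mitochondrial-mass and membrane-permeability phenotypes.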

[1] = 12 h, 1 µM, compound concentration 1 uM, replicate 1
[2] = 12 h, 1 µM, compound concentration 1 uM, replicate 2
[3] = 12 h, 10 µM, compound concentration 10 uM, replicate 1
[4] = 12 h, 10 µM, compound concentration 10 uM, replicate 2
[5] = 24 h, 1 µM, compound concentration 1 uM, replicate 1
[6] = 24 h, 1 µM, compound concentration 1 uM, replicate 2
[7] = 24 h, 10 µM, compound concentration 10 uM, replicate 1
[8] = 24 h, 10 µM, compound concentration 10 uM, replicate 2
[9] = 48 h, 1 µM, compound concentration 1 uM, replicate 1
[10] = 48 h, 1 µM, compound concentration 1 uM, replicate 2
[11] = 48 h, 10 µM, compound concentration 10 uM, replicate 1
[12] = 48 h, 10 µM, compound concentration 10 uM, replicate 2

Q: What does the source list for Cc1cc(=O)n(C)c2cc(N3C(=O)CC[C@H](NS(=O)(=O)CC(C)C)[C@H]3c3ccc(Cl)cc3)ccc12?
A: Population Apoptotic (%) [1]: 43%; Population Fragmented Nuclei (%) [1]: 7%; Population Healthy Nuclei (%) [1]: 83%; Population Hoechst High Intensity Objects (%) [1]: 8%; Population Membrane Permeable-Phenotype (%) [1]: 0%; Population Mitochondria Different-Phenotype (%) [1]: 41%; Population Mitotic Cells (%) [1]: 56%; Population Normal (%) [1]: 91%; Population Pyknosed Nuclei (%) [1]: 8%; Population Tubulin-Different-Phenotype (%) [1]: 32%; Total Cell Count [1]: 454; Population Apoptotic (%) [2]: 63%; Population Fragmented Nuclei (%) [2]: 6%; Population Healthy Nuclei (%) [2]: 78%; Population Hoechst High Intensity Objects (%) [2]: 6%; Population Mitochondria Different-Phenotype (%) [2]: 53%; Population Mitotic Cells (%) [2]: 36%; Population Normal (%) [2]: 93%; Population Pyknosed Nuclei (%) [2]: 14%; Population Tubulin-Different-Phenotype (%) [2]: 14%; Total Cell Count [2]: 265; Population Apoptotic (%) [3]: 47%; Population Fragmented Nuclei (%) [3]: 4%; Population Healthy Nuclei (%) [3]: 70%; Population Hoechst High Intensity Objects (%) [3]: 11%; Population Membrane Permeable-Phenotype (%) [3]: 0%; Population Mitochondria Different-Phenotype (%) [3]: 75%; Population Mitotic Cells (%) [3]: 52%; Population Normal (%) [3]: 88%; Population Pyknosed Nuclei (%) [3]: 24%; Population Tubulin-Different-Phenotype (%) [3]: 81%; Total Cell Count [3]: 368; Population Apoptotic (%) [4]: 50%; Population Fragmented Nuclei (%) [4]: 6%; Population Healthy Nuclei (%) [4]: 66%; Population Hoechst High Intensity Objects (%) [4]: 16%; Population Mitochondria Different-Phenotype (%) [4]: 86%; Population Mitotic Cells (%) [4]: 49%; Population Normal (%) [4]: 83%; Population Pyknosed Nuclei (%) [4]: 27%; Population Tubulin-Different-Phenotype (%) [4]: 66%; Total Cell Count [4]: 331; Population Apoptotic (%) [5]: 33%; Population Fragmented Nuclei (%) [5]: 9%; Population Healthy Nuclei (%) [5]: 81%; Population Hoechst High Intensity Objects (%) [5]: 4%; Population Membrane Permeable-Phenotype (%) [5]: 0%; Population Mitochondria Different-Phenotype (%) [5]: 25%; Population Mitotic Cells (%) [5]: 66%; Population Normal (%) [5]: 95%; Population Pyknosed Nuclei (%) [5]: 9%; Population Tubulin-Different-Phenotype (%) [5]: 19%; Total Cell Count [5]: 646; Population Apoptotic (%) [6]: 36%; Population Fragmented Nuclei (%) [6]: 4%; Population Healthy Nuclei (%) [6]: 82%; Population Hoechst High Intensity Objects (%) [6]: 5%; Population Membrane Permeable-Phenotype (%) [6]: 1%; Population Mitochondria Different-Phenotype (%) [6]: 42%; Population Mitotic Cells (%) [6]: 63%; Population Normal (%) [6]: 94%; Population Pyknosed Nuclei (%) [6]: 13%; Population Tubulin-Different-Phenotype (%) [6]: 17%; Total Cell Count [6]: 327; Population Apoptotic (%) [7]: 34%; Population Fragmented Nuclei (%) [7]: 7%; Population Healthy Nuclei (%) [7]: 72%; Population Hoechst High Intensity Objects (%) [7]: 9%; Population Membrane Permeable-Phenotype (%) [7]: 0%; Population Mitochondria Different-Phenotype (%) [7]: 67%; Population Mitotic Cells (%) [7]: 65%; Population Normal (%) [7]: 90%; Population Pyknosed Nuclei (%) [7]: 19%; Population Tubulin-Different-Phenotype (%) [7]: 67%; Total Cell Count [7]: 419; Population Apoptotic (%) [8]: 76%; Population Fragmented Nuclei (%) [8]: 8%; Population Healthy Nuclei (%) [8]: 67%; Population Hoechst High Intensity Objects (%) [8]: 22%; Population Mitochondria Different-Phenotype (%) [8]: 85%; Population Mitotic Cells (%) [8]: 23%; Population Normal (%) [8]: 77%; Population Pyknosed Nuclei (%) [8]: 23%; Population Tubulin-Different-Phenotype (%) [8]: 71%; Total Cell Count [8]: 328; Population Apoptotic (%) [9]: 25%; Population Fragmented Nuclei (%) [9]: 14%; Population Healthy Nuclei (%) [9]: 78%; Population Hoechst High Intensity Objects (%) [9]: 3%; Population Membrane Permeable-Phenotype (%) [9]: 0%; Population Mitochondria Different-Phenotype (%) [9]: 17%; Population Mitotic Cells (%) [9]: 74%; Population Normal (%) [9]: 96%; Population Pyknosed Nuclei (%) [9]: 6%; Population Tubulin-Different-Phenotype (%) [9]: 15%; Total Cell Count [9]: 985; Population Apoptotic (%) [10]: 31%; Population Fragmented Nuclei (%) [10]: 11%; Population Healthy Nuclei (%) [10]: 79%; Population Hoechst High Intensity Objects (%) [10]: 7%; Population Mitochondria Different-Phenotype (%) [10]: 20%; Population Mitotic Cells (%) [10]: 68%; Population Normal (%) [10]: 92%; Population Pyknosed Nuclei (%) [10]: 9%; Population Tubulin-Different-Phenotype (%) [10]: 17%; Total Cell Count [10]: 454; Population Apoptotic (%) [11]: 56%; Population Fragmented Nuclei (%) [11]: 12%; Population Healthy Nuclei (%) [11]: 77%; Population Hoechst High Intensity Objects (%) [11]: 10%; Population Membrane Permeable-Phenotype (%) [11]: 1%; Population Mitochondria Different-Phenotype (%) [11]: 67%; Population Mitotic Cells (%) [11]: 43%; Population Normal (%) [11]: 89%; Population Pyknosed Nuclei (%) [11]: 10%; Population Tubulin-Different-Phenotype (%) [11]: 58%; Total Cell Count [11]: 548; Population Apoptotic (%) [12]: 66%; Population Healthy Nuclei (%) [12]: 67%; Population Hoechst High Intensity Objects (%) [12]: 19%; Population Membrane Permeable-Phenotype (%) [12]: 0%; Population Mitochondria Different-Phenotype (%) [12]: 76%; Population Mitotic Cells (%) [12]: 33%; Population Normal (%) [12]: 80%; Population Pyknosed Nuclei (%) [12]: 19%; Population Tubulin-Different-Phenotype (%) [12]: 56%; Total Cell Count [12]: 371
